Test results published in ChEMBL document CHEMBL5260840 (J Med Chem, 2019).
The source made the active and inactive calls. No cut-off for these calls is given here.

Assays:
[1] = target: T1, von Hippel-Lindau disease tumor suppressor/Bromodomain-containing protein 7 (Homo sapiens) (UniProt Q9NPI1+P40337); test: PROTAC activity at VHL/BRD7 in human Ri-1 cells assessed as remaining BRD7 protein level at 0.1 nM incubated for 8 hrs by Western blot analysis relative to control; type: cell-based
[2] = target: T1, von Hippel-Lindau disease tumor suppressor/Bromodomain-containing protein 7 (Homo sapiens); test: PROTAC activity at VHL/BRD7 in human Ri-1 cells assessed as remaining BRD7 protein level at 100 nM incubated for 8 hrs by Western blot analysis relative to control; type: cell-based
In short: (§1)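 Ri-1 cells exposed to compound for the stated time before harvest; BRD9, BRD7 and β-actin measured by Western blot, band intensities quantified and set against DMSO-treated control.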

[3] = target: T1, von Hippel-Lindau disease tumor suppressor/Bromodomain-containing protein 7 (Homo sapiens); test: PROTAC activity at VHL/BRD7 in human Ri-1 cells assessed as remaining BRD7 protein level at 1 nM incubated for 2 hrs by Western blot analysis relative to control; type: cell-based
[4] = target: T2, von Hippel-Lindau disease tumor suppressor/Bromodomain-containing protein 9 (Homo sapiens) (UniProt Q9H8M2+P40337); test: PROTAC activity at VHL/BRD9 in human Ri-1 cells assessed as remaining BRD9 protein level at 100 nM incubated for 24 hrs by Western blot analysis relative to control; type: cell-based; in short: as §1
T2 sequence (P40337 whole entry, looked up): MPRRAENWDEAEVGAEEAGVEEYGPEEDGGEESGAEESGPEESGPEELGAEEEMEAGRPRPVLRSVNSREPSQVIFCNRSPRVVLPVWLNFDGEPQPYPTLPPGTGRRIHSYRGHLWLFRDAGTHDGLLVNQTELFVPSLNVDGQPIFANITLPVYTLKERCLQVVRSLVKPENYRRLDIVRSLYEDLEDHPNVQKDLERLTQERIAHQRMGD
T2 sequence (Q9H8M2 whole entry, looked up): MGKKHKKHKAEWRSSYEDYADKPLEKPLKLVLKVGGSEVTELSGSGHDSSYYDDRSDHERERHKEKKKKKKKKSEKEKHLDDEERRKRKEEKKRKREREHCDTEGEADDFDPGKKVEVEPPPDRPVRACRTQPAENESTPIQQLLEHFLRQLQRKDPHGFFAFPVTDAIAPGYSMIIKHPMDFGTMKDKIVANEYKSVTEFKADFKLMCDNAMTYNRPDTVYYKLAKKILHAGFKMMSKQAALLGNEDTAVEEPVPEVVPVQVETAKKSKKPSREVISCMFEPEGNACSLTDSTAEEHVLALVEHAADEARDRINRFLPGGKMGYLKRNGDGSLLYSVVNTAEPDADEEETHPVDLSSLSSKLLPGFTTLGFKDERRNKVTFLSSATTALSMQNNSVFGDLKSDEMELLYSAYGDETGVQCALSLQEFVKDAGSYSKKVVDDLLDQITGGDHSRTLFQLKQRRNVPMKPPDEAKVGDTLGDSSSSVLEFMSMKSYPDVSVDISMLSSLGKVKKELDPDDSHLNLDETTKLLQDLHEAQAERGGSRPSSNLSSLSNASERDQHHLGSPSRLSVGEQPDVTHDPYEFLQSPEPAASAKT

EOL1 = test: Antiproliferative activity against human EOL1 cells assessed as inhibition of cell growth incubated for 7 days by CellTiterGlo assay; type: functional, cell-based; details: EOL1, 168 h
[5] = target: T2, von Hippel-Lindau disease tumor suppressor/Bromodomain-containing protein 9 (Homo sapiens); test: PROTAC activity at VHL/BRD9 in human Ri-1 cells assessed as BRD9 protein degradation in the presence of MG132 by Western blot analysis; type: cell-based; in short: as §1
[6] = target: T1, von Hippel-Lindau disease tumor suppressor/Bromodomain-containing protein 7 (Homo sapiens); test: PROTAC activity at VHL/BRD7 in human Ri-1 cells assessed as maximal degradation by Western blot analysis relative to control; type: cell-based
[7] = target: T1, von Hippel-Lindau disease tumor suppressor/Bromodomain-containing protein 7 (Homo sapiens); test: PROTAC activity at VHL/BRD7 in human Ri-1 cells assessed as remaining BRD7 protein level at 10 nM incubated for 30 mins by Western blot analysis relative to control; type: cell-based
[8] = target: T2, von Hippel-Lindau disease tumor suppressor/Bromodomain-containing protein 9 (Homo sapiens); test: PROTAC activity at VHL/BRD9 in human Ri-1 cells assessed as remaining BRD9 protein level at 10 nM incubated for 2 hrs by Western blot analysis relative to control; type: cell-based; in short: as §1
[9] = target: T2, von Hippel-Lindau disease tumor suppressor/Bromodomain-containing protein 9 (Homo sapiens); test: PROTAC activity at VHL/BRD9 in human Ri-1 cells assessed as remaining BRD9 protein level at 100 nM incubated for 1 hrs by Western blot analysis relative to control; type: cell-based; in short: as §1
[10] = target: T1, von Hippel-Lindau disease tumor suppressor/Bromodomain-containing protein 7 (Homo sapiens); test: PROTAC activity at VHL/BRD7 in human Ri-1 cells assessed as remaining BRD7 protein level at 10 nM incubated for 4 hrs by Western blot analysis relative to control; type: cell-based
[11] = target: T2, von Hippel-Lindau disease tumor suppressor/Bromodomain-containing protein 9 (Homo sapiens); test: PROTAC activity at VHL/BRD9 in human Ri-1 cells assessed as remaining BRD9 protein level at 100 nM incubated for 30 mins by Western blot analysis relative to control; type: cell-based; in short: as §1
[12] = Stability in human liver microsomes at 0.5 uM measured upto 30 mins in the presence of NADPH; type: ADME, Microsome; details: 0.5 h
[13] = target: T1, von Hippel-Lindau disease tumor suppressor/Bromodomain-containing protein 7 (Homo sapiens); test: PROTAC activity at VHL/BRD7 in human Ri-1 cells assessed as remaining BRD7 protein level at 100 nM incubated for 48 hrs by Western blot analysis relative to control; type: cell-based; in short: as §1
[14] = target: T2, von Hippel-Lindau disease tumor suppressor/Bromodomain-containing protein 9 (Homo sapiens); test: PROTAC activity at VHL/HiBiT-tagged BRD9 expressed in HEK293 assessed as BRD9 ubiquitination at 1 uM measured upto 60 mins by NanoBRET assay; type: cell-based
[15] = target: T2, von Hippel-Lindau disease tumor suppressor/Bromodomain-containing protein 9 (Homo sapiens); test: PROTAC activity at VHL/BRD9 in human Ri-1 cells assessed as remaining BRD9 protein level at 10 nM incubated for 30 mins by Western blot analysis relative to control; type: cell-based; in short: as §1
[16] = target: T1, von Hippel-Lindau disease tumor suppressor/Bromodomain-containing protein 7 (Homo sapiens); test: PROTAC activity at VHL/BRD7 in human Ri-1 cells assessed as remaining BRD7 protein level at 1 nM incubated for 8 hrs by Western blot analysis relative to control; type: cell-based
[17] = Stability in human plasma at 10 uM measured upto 180 mins by UPLC-MS/MS analysis; type: ADME, cell-free; details: 3 h
[18] = target: T2, von Hippel-Lindau disease tumor suppressor/Bromodomain-containing protein 9 (Homo sapiens); test: PROTAC activity at VHL/BRD9 in human Ri-1 cells assessed as remaining BRD9 protein level at 100 nM incubated for 4 hrs by Western blot analysis relative to control; type: cell-based; in short: as §1
[19] = target: T2, von Hippel-Lindau disease tumor suppressor/Bromodomain-containing protein 9 (Homo sapiens); test: PROTAC activity at VHL/BRD9 in human Ri-1 cells assessed as remaining BRD9 protein level at 100 nM incubated for 2 hrs by Western blot analysis relative to control; type: cell-based; in short: as §1
[20] = target: T1, von Hippel-Lindau disease tumor suppressor/Bromodomain-containing protein 7 (Homo sapiens); test: PROTAC activity at VHL/BRD7 in human Ri-1 cells assessed as remaining BRD7 protein level at 100 nM incubated for 2 hrs by Western blot analysis relative to control; type: cell-based; in short: as §1
[21] = target: T2, von Hippel-Lindau disease tumor suppressor/Bromodomain-containing protein 9 (Homo sapiens); test: PROTAC activity at VHL/BRD9 in human Ri-1 cells assessed as BRD9 protein degradation at 100 nM pre-incubated for 30 mins with VH298 followed by compound addition and measured after 4 hrs by Western blot analysis; type: cell-based
[22] = target: T2, von Hippel-Lindau disease tumor suppressor/Bromodomain-containing protein 9 (Homo sapiens); test: PROTAC activity at VHL/BRD9 in human Ri-1 cells assessed as remaining BRD9 protein level at 1 uM incubated for 8 hrs by Western blot analysis relative to control; type: cell-based; in short: as §1
[23] = target: T1, von Hippel-Lindau disease tumor suppressor/Bromodomain-containing protein 7 (Homo sapiens); test: PROTAC activity at VHL/BRD7 in human Ri-1 cells assessed as BRD7 protein degradation at 100 nM pre-incubated for 30 mins with VH298 followed by compound addition and measured after 4 hrs by Western blot analysis; type: cell-based
[24] = target: T1, von Hippel-Lindau disease tumor suppressor/Bromodomain-containing protein 7 (Homo sapiens); test: PROTAC activity at VHL/BRD7 in human Ri-1 cells assessed as remaining BRD7 protein level at 1 uM incubated for 8 hrs by Western blot analysis relative to control; type: cell-based
[25] = target: T2, von Hippel-Lindau disease tumor suppressor/Bromodomain-containing protein 9 (Homo sapiens); test: PROTAC activity at VHL/BRD9 in human Ri-1 cells assessed as remaining BRD9 protein level at 10 nM incubated for 24 hrs by Western blot analysis relative to control; type: cell-based; in short: as §1
[26] = target: T2, von Hippel-Lindau disease tumor suppressor/Bromodomain-containing protein 9 (Homo sapiens); test: PROTAC activity at VHL/BRD9 in human Ri-1 cells assessed as remaining BRD9 protein level at 10 nM incubated for 48 hrs by Western blot analysis relative to control; type: cell-based; in short: as §1
[27] = target: Von Hippel-Lindau disease tumor suppressor/Elongin B/Elongin C (Homo sapiens) (UniProt P40337+Q15370+Q15369); test: Co-operative binding affinity to 6His-tagged human VHL/ElonginC/ElonginB expressed in Escherichia coli BL21 (DE3) cells assessed as maximal intensity in the presence of BRD9-BD as complex with compound incubated for 1 hrs by AlphaLISA proximity assay
Sequence of Von Hippel-Lindau disease tumor suppressor/Elongin B/Elongin C (Homo sapiens) (P40337 whole entry, looked up): as the sequence (P40337 whole entry, looked up) above
Sequence of Von Hippel-Lindau disease tumor suppressor/Elongin B/Elongin C (Homo sapiens) (Q15369 whole entry, looked up): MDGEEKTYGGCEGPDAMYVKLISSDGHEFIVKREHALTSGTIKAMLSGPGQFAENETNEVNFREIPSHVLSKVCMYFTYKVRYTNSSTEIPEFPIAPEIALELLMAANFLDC
Sequence of Von Hippel-Lindau disease tumor suppressor/Elongin B/Elongin C (Homo sapiens) (Q15370 whole entry, looked up): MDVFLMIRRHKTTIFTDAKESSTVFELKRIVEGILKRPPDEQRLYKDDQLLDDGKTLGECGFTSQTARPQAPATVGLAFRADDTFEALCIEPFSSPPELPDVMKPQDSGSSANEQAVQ

[28] = target: T1, von Hippel-Lindau disease tumor suppressor/Bromodomain-containing protein 7 (Homo sapiens); test: PROTAC activity at VHL/BRD7 in human Ri-1 cells assessed as remaining BRD7 protein level at 10 nM incubated for 24 hrs by Western blot analysis relative to control; type: cell-based
[29] = target: T2, von Hippel-Lindau disease tumor suppressor/Bromodomain-containing protein 9 (Homo sapiens); test: PROTAC activity at VHL/BRD9 in human Ri-1 cells assessed as remaining BRD9 protein level at 100 nM incubated for 8 hrs by Western blot analysis relative to control; type: cell-based; in short: as §1

T1 sequence (P40337 whole entry, looked up): as the sequence (P40337 whole entry, looked up) above
T1 sequence (Q9NPI1 whole entry, looked up): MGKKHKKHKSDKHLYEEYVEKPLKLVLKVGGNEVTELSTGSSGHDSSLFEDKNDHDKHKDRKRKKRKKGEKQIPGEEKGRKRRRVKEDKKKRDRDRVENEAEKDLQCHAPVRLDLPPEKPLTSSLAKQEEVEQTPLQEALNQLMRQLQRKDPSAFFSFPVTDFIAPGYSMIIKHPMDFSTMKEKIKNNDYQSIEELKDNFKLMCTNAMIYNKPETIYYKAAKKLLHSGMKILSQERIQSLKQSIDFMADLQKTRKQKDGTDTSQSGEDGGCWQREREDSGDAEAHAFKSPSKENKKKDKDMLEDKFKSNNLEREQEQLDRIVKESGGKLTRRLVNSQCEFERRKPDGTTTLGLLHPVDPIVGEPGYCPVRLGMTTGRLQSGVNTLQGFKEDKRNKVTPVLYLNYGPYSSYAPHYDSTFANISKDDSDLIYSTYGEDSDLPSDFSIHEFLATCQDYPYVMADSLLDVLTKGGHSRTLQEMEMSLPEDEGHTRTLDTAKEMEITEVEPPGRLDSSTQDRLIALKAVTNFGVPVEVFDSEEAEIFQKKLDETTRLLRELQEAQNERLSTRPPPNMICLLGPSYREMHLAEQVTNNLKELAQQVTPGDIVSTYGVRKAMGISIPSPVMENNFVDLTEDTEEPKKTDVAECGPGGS

Q: For `COc1cc(-c2cn(C)c(=O)c3cnccc23)cc(OC)c1CN1CCN(CCCCCOc2cc(-c3scnc3C)ccc2CNC(=O)[C@@H]2C[C@@H](O)CN2C(=O)[C@@H](NC(=O)C2(F)CC2)C(C)(C)C)CC1`, which Activity [1] is on record?
A: 109%

Q: And the Activity [2]?
A: 5%

Q: What about the Activity [3] of the same molecule?
A: 92%

Q: What about the Activity [4] of the same molecule?
A: 2%

Q: And the IC50 (EOL1)?
A: 3.39 nM

Q: And the Activity [5]?
A: inactive

Q: What about the Emax [6] of the same molecule?
A: > 90%

Q: And the Activity [7]?
A: 70%

Q: And the Activity [8]?
A: 35%

Q: What about the Activity [9] of the same molecule?
A: 34%

Q: And the Activity [10]?
A: 42%

Q: And the Activity [11]?
A: 48%

Q: What about the Stability [12] of the same molecule?
A: Stable

Q: What about the Activity [13] of the same molecule?
A: 3%

Q: What about the Activity [14] of the same molecule?
A: Active

Q: What about the Activity [15] of the same molecule?
A: 50%

Q: What about the Activity [16] of the same molecule?
A: 100%

Q: And the Stability [17]?
A: Stable

Q: And the Activity [18]?
A: 10%

Q: And the Activity [19]?
A: 21%

Q: And the Activity [20]?
A: 8%

Q: And the Activity [21]?
A: inactive

Q: What about the Activity [22] of the same molecule?
A: 16%

Q: What about the Activity [23] of the same molecule?
A: inactive

Q: What about the Activity [24] of the same molecule?
A: 5%

Q: What about the Activity [25] of the same molecule?
A: 17%

Q: What about the Activity [26] of the same molecule?
A: 2%

Q: What about the Activity [27] of the same molecule?
A: 1.47 10^6No_unit

Q: And the Activity [28]?
A: 38%

Q: And the Activity [29]?
A: 2%
